Calls of active or inactive are those of the source. The rule behind the calls is not given here.
How the values were obtained:
Mycolicibacterium aurum [1] = test: Growth inhibition of Mycobacterium aurum expressing Mycobacterium tuberculosis H37Rv kas operon in fusion Escherichia coli lacZ gene at 50 uM incubated for 12 hrs; type: functional; conditions: read-out: GI
Mycolicibacterium aurum [2] = test: Growth inhibition of Mycobacterium aurum expressing Mycobacterium tuberculosis H37Rv kas operon in fusion Escherichia coli lacZ gene at 100 uM incubated for 12 hrs; type: functional; conditions: read-out: GI
Mycolicibacterium aurum [3] = test: Inhibition of FAS2 in recombinant Mycobacterium aurum expressing hsp60 promoter in fusion Escherichia coli lacZ gene assessed as increase in beta-galactosidase activity at 100 uM incubated for 12 hrs by lacZ reporter gene assay
Mycolicibacterium aurum [4] = test: Inhibition of FAS2 in recombinant Mycobacterium aurum expressing Mycobacterium tuberculosis H37Rv kas operon in fusion Escherichia coli lacZ gene assessed as increase in beta-galactosidase activity at 50 uM incubated for 12 hrs by lacZ reporter gene assay
In short: (§1)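 Cells washed, sonicated in PBS pH 7.2; equal Bradford-quantified protein incubated with ONPG (4 mg/ml) 30 min at 37 °C, stopped with Na2CO3, read at 410 nm. Triplicates, experiment repeated twice; isoniazid positive control.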

Mycolicibacterium aurum [5] = test: Inhibition of FAS2 in recombinant Mycobacterium aurum expressing hsp60 promoter in fusion Escherichia coli lacZ gene assessed as increase in beta-galactosidase activity at 50 uM incubated for 12 hrs by lacZ reporter gene assay
[6] = Toxicity against macrophages incubated for 48 hrs by resazurin dye reduction assay; type: cell-based, Macrophage
In short: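 Macrophages from subconfluent monolayers seeded ~1 × 10^6 cells/well in RPMI-1640; compounds 100 to 12.5 µM, 48 h at 37 °C, 5% CO2; resazurin added for 4 h, fluorescence 535/590 nm read against untreated wells as % viability; CC50 taken from viability-versus-concentration plot; triplicates.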

Mycolicibacterium aurum [7] = test: Inhibition of FAS2 in recombinant Mycobacterium aurum expressing Mycobacterium tuberculosis H37Rv kas operon in fusion Escherichia coli lacZ gene assessed as increase in beta-galactosidase activity at 100 uM incubated for 12 hrs by lacZ reporter gene assay; in short: as §1
[8] = target: Serine/threonine-protein kinase PknG (Mycobacterium tuberculosis) (UniProt P9WI73); test: Inhibition of Mycobacterium tuberculosis recombinant PKnG expressed in Escherichia coli BL21 (DE3) cells using myelin basic protein substrate at 100 uM by luciferase activity based ADP-Glo-luminescent kinase assay
Chain of Serine/threonine-protein kinase PknG (Mycobacterium tuberculosis) (P9WI73 whole entry): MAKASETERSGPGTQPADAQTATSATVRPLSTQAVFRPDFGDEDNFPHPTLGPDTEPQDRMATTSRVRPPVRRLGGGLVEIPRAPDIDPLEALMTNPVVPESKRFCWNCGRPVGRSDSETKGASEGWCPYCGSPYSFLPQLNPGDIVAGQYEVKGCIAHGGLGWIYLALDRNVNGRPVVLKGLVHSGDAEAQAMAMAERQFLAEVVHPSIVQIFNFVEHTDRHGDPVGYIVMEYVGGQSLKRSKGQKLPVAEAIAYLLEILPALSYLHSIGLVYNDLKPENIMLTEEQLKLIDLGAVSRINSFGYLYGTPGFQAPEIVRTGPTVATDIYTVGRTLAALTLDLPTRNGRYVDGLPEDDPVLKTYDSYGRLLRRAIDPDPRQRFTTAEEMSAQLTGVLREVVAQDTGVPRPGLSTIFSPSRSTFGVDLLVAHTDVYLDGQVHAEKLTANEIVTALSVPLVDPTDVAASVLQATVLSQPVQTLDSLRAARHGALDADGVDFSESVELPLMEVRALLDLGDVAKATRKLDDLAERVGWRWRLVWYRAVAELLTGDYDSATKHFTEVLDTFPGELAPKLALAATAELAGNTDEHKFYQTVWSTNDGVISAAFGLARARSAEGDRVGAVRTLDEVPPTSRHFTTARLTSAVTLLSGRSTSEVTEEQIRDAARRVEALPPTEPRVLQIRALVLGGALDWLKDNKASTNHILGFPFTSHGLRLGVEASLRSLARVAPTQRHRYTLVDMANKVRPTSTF
In short: (§2)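 6-His-PknG from M. tuberculosis genomic DNA cloned into pTriEx4, expressed in E. coli with 0.8 mM IPTG 4 h at 37 °C, purified by Ni2+-NTA then size exclusion. Compounds dissolved in DMSO; assayed with myelin basic protein substrate; ADP formed measured by ADP-Glo luminescence; AX20017 positive control; dose-response series.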

[9] = target: Serine/threonine-protein kinase PknG (Mycobacterium tuberculosis) (UniProt P9WI73); test: Inhibition of Mycobacterium tuberculosis recombinant PKnG expressed in Escherichia coli BL21 (DE3) cells using myelin basic protein substrate at 3.125 uM by luciferase activity based ADP-Glo-luminescent kinase assay; in short: as §2
[10] = target: Serine/threonine-protein kinase PknG (Mycobacterium tuberculosis) (UniProt P9WI73); test: Inhibition of Mycobacterium tuberculosis recombinant PKnG expressed in Escherichia coli BL21 (DE3) cells using myelin basic protein substrate at 25 uM by luciferase activity based ADP-Glo-luminescent kinase assay; in short: as §2
[11] = target: Serine/threonine-protein kinase PknG (Mycobacterium tuberculosis) (UniProt P9WI73); test: Inhibition of Mycobacterium tuberculosis recombinant PKnG expressed in Escherichia coli BL21 (DE3) cells using myelin basic protein substrate at 6.25 uM by luciferase activity based ADP-Glo-luminescent kinase assay; in short: as §2
[12] = target: Serine/threonine-protein kinase PknG (Mycobacterium tuberculosis) (UniProt P9WI73); test: Inhibition of Mycobacterium tuberculosis recombinant PKnG expressed in Escherichia coli BL21 (DE3) cells using myelin basic protein substrate at 50 uM by luciferase activity based ADP-Glo-luminescent kinase assay; in short: as §2
[13] = target: Serine/threonine-protein kinase PknG (Mycobacterium tuberculosis) (UniProt P9WI73); test: Inhibition of Mycobacterium tuberculosis recombinant PKnG expressed in Escherichia coli BL21 (DE3) cells using myelin basic protein substrate at 12.5 uM by luciferase activity based ADP-Glo-luminescent kinase assay; in short: as §2

Structure (SMILES) | inhibition of growth at 50 µM (Mycolicibacterium aurum [1]) | inhibition of growth at 100 µM (Mycolicibacterium aurum [2]) | inhibition [8] | further results
CCCCCCn1cc(COc2ccc3c(c2)OC(c2ccc(C(C)C)cc2)CC3=O)nn1 (stereo unspecified) | 34.1% | 56.4% |  | 
CCCCCCn1cc(COc2ccc(C(=O)/C=C/c3ccc(Cl)cc3)c(O)c2)nn1 | 6.1% | 59% |  | 
O=C(/C=C/c1ccccc1)c1ccc(OCc2cn(Cc3ccccc3)nn2)cc1O | 49.9% | 88% |  | inhibition (Mycolicibacterium aurum [3]): inactive; inhibition (Mycolicibacterium aurum [4]): Active; inhibition (Mycolicibacterium aurum [5]): inactive; CC50 at 48 h [6]: 80 µM; inhibition (Mycolicibacterium aurum [7]): Active
CC(C)c1ccc(-c2cc(-c3ccc(OCc4cn(Cc5ccc(Br)cc5)nn4)cc3O)nc(N)n2)cc1 |  |  | 5% | 
C#CCOc1ccc(-c2cc(-c3ccc(OCc4cn(CCCCCC)nn4)cc3O)nc(N)n2)cc1 |  |  | 17% | 
CCCCCCn1cc(COc2ccc(-c3cc(-c4ccc(Cl)cc4)nc(N)n3)c(O)c2)nn1 |  |  | 43% | inhibition [9]: 0%; inhibition [10]: 0%; CC50 at 48 h [6]: 30.3 µM; inhibition [11]: 0%; inhibition [12]: 0%
CCCCCCn1cc(COc2ccc3c(c2)OC(c2ccccc2)CC3=O)nn1 (stereo unspecified) | 19% | 70.2% |  | 
Nc1nc(-c2ccc(OCc3cn(Cc4ccccc4)nn3)cc2O)cc(-c2c(F)cccc2Cl)n1 |  |  | 12% | 
O=C(/C=C/c1ccc(Br)cc1)c1ccc(OCc2cn(Cc3ccc(Br)cc3)nn2)cc1O | 11.6% | 28% |  | 
O=C1CC(c2ccccc2)Oc2cc(OCc3cn(Cc4ccc(Br)cc4)nn3)ccc21 (stereo unspecified) | 15.8% | 66.1% |  | 
O=C1CC(c2ccccc2)Oc2cc(OCc3cn(Cc4ccccc4)nn3)ccc21 (stereo unspecified) | 27% | 74.8% |  | 
O=C(/C=C/c1c(F)cccc1Cl)c1ccc(OCc2cn(Cc3ccccc3)nn2)cc1O | 17.6% | 74.5% |  | 
C#CCOc1ccc(/C=C/C(=O)c2ccc(OCc3cn(CCCCCC)nn3)cc2O)cc1 | 39.6% | 56% |  | 
CCCCCCn1cc(COc2ccc(-c3cc(-c4ccc(OC)cc4)nc(N)n3)c(O)c2)nn1 |  |  | 4% | 
CCCCCCn1cc(COc2ccc(C(C)=O)c(O)c2)nn1 | 93.1% | 91.8% |  | inhibition (Mycolicibacterium aurum [4]): inactive; inhibition (Mycolicibacterium aurum [7]): inactive
O=C(/C=C/c1ccc(Cl)cc1)c1ccc(OCc2cn(Cc3ccccc3)nn2)cc1O | 11.6% | 28% |  | 
CCCCCCn1cc(COc2ccc(-c3cc(-c4ccc(C(C)C)cc4)nc(N)n3)c(O)c2)nn1 |  |  | 5% | 
CC(=O)c1ccc(OCc2cn(Cc3ccc(Br)cc3)nn2)cc1O | 70.4% | 73.7% |  | inhibition (Mycolicibacterium aurum [4]): inactive; inhibition (Mycolicibacterium aurum [7]): inactive
COc1ccc(/C=C/C(=O)c2ccc(OCc3cn(Cc4ccccc4)nn3)cc2O)cc1 | 25.5% | 68.7% |  | 
O=C(/C=C/c1cccc2ccccc12)c1ccc(OCc2cn(Cc3ccc(Br)cc3)nn2)cc1O | 0% | 63.2% |  | 
O=C(/C=C/c1cccc2ccccc12)c1ccc(OCc2cn(Cc3ccccc3)nn2)cc1O | 2.6% | 51.6% |  | 
CC(C)c1ccc(-c2cc(-c3ccc(OCc4cn(Cc5ccccc5)nn4)cc3O)nc(N)n2)cc1 |  |  | 28% | inhibition [9]: 0%; inhibition [10]: 0%; CC50 at 48 h [6]: > 100 µM; inhibition [13]: 0%; inhibition [11]: 0%; inhibition [12]: 16%
CCCCCCn1cc(COc2ccc(C(=O)/C=C/c3ccc(Br)cc3)c(O)c2)nn1 | 69.6% | 76.5% |  | inhibition (Mycolicibacterium aurum [4]): inactive; CC50 at 48 h [6]: > 100 µM; inhibition (Mycolicibacterium aurum [7]): inactive

Structure (SMILES) | inhibition of growth at 50 µM (Mycolicibacterium aurum [1]) | inhibition of growth at 100 µM (Mycolicibacterium aurum [2]) | inhibition [8] | further results
Nc1nc(-c2ccccc2)cc(-c2ccc(OCc3cn(Cc4ccc(Br)cc4)nn3)cc2O)n1 |  |  | 41% | inhibition [10]: 9%; CC50 at 48 h [6]: > 100 µM; inhibition [13]: 0%; inhibition [12]: 17%
COc1ccc(-c2cc(-c3ccc(OCc4cn(Cc5ccccc5)nn4)cc3O)nc(N)n2)cc1 |  |  | 43% | inhibition [9]: 6%; inhibition [10]: 9%; CC50 at 48 h [6]: 42.7 µM; inhibition [13]: 10%; inhibition [11]: 0%; inhibition [12]: 43%
Nc1nc(-c2ccc(Cl)cc2)cc(-c2ccc(OCc3cn(Cc4ccccc4)nn3)cc2O)n1 |  |  | 53% | inhibition [9]: 4%; inhibition [10]: 19%; CC50 at 48 h [6]: 66.6 µM; inhibition [13]: 5%; inhibition [11]: 5%
CCCCCCn1cc(COc2ccc(C(=O)/C=C/c3ccc(OC)cc3)c(O)c2)nn1 | 6.2% | 44.7% |  | 
CCCCCCn1cc(COc2ccc(C(=O)/C=C/c3ccc(C(C)C)cc3)c(O)c2)nn1 | 0% | 31.4% |  | 
CCCCCCn1cc(COc2ccc(-c3cc(-c4c(F)cccc4Cl)nc(N)n3)c(O)c2)nn1 |  |  | 11% | 
O=C1CC(c2ccc(Br)cc2)Oc2cc(OCc3cn(Cc4ccc(Br)cc4)nn3)ccc21 (stereo unspecified) | 50% | 70.6% |  | inhibition (Mycolicibacterium aurum [4]): inactive; CC50 at 48 h [6]: 87.5 µM; inhibition (Mycolicibacterium aurum [7]): inactive
CCCCCCn1cc(COc2ccc(-c3cc(-c4cccc5ccccc45)nc(N)n3)c(O)c2)nn1 |  |  | 11% | 
C#CCOc1ccc(/C=C/C(=O)c2ccc(OCc3cn(Cc4ccccc4)nn3)cc2O)cc1 | 0% | 22% |  | 
Nc1nc(-c2ccc(OCc3cn(Cc4ccc(Br)cc4)nn3)cc2O)cc(-c2cccc3ccccc23)n1 |  |  | 34% | inhibition [9]: 0%; inhibition [10]: 0%; CC50 at 48 h [6]: > 100 µM; inhibition [13]: 0%; inhibition [11]: 2%; inhibition [12]: 3%
CCCCCCn1cc(COc2ccc(C(=O)/C=C/c3cccc4ccccc34)c(O)c2)nn1 | 5.5% | 18.8% |  | 
Nc1nc(-c2ccccc2)cc(-c2ccc(OCc3cn(Cc4ccccc4)nn3)cc2O)n1 |  |  | 29% | inhibition [9]: 5%; inhibition [10]: 14%; CC50 at 48 h [6]: 76.5 µM; inhibition [13]: 18%; inhibition [11]: 4%; inhibition [12]: 37%
Nc1nc(-c2ccc(Br)cc2)cc(-c2ccc(OCc3cn(Cc4ccc(Br)cc4)nn3)cc2O)n1 |  |  | 19% | inhibition [9]: 5%; inhibition [10]: 0%; inhibition [13]: 0%; inhibition [11]: 0%; inhibition [12]: 0%
NC(=O)C1=C(NC(=O)C2CC2)CC2=C1CCCC2 |  |  |  | inhibition [10]: 22%; inhibition [13]: 12%; inhibition [12]: 24%
CC(C)c1ccc(/C=C/C(=O)c2ccc(OCc3cn(Cc4ccccc4)nn3)cc2O)cc1 | 0% | 12.7% |  | 
CCCCCCn1cc(COc2ccc(C(=O)/C=C/c3ccccc3)c(O)c2)nn1 | 16.8% | 57.7% |  | 
O=C1CC(c2ccc(Cl)cc2)Oc2cc(OCc3cn(Cc4ccccc4)nn3)ccc21 (stereo unspecified) | 46.9% | 79.8% |  | 
C#CCOc1ccc(C(C)=O)c(O)c1 | 2% | 35.6% |  | 
CC(C)c1ccc(C2CC(=O)c3ccc(OCc4cn(Cc5ccc(Br)cc5)nn4)cc3O2)cc1 (stereo unspecified) | 31% | 72.5% |  | 
Nc1nc(-c2ccc(OCc3cn(Cc4ccccc4)nn3)cc2O)cc(-c2cccc3ccccc23)n1 |  |  | 35% | inhibition [9]: 0%; inhibition [10]: 7%; CC50 at 48 h [6]: 71.3 µM; inhibition [13]: 11%; inhibition [11]: 9%; inhibition [12]: 25%
CC(=O)c1ccc(OCc2cn(Cc3ccccc3)nn2)cc1O | 23.7% | 75.9% |  | inhibition (Mycolicibacterium aurum [4]): inactive; inhibition (Mycolicibacterium aurum [7]): inactive
CC(C)c1ccc(/C=C/C(=O)c2ccc(OCc3cn(Cc4ccc(Br)cc4)nn3)cc2O)cc1 | 0% | 17.8% |  | 

Source: ChEMBL document CHEMBL2069213, “Synthesis and evaluation of small libraries of triazolylmethoxy chalcones, flavanones and 2-aminopyrimidines as inhibitors of mycobacterial FAS-II and PknG” (Bioorg Med Chem, 2012)
